From ChEMBL document CHEMBL1151307, “Effects of tannins from Geum japonicum on the catalytic activity of thrombin and factor Xa of blood coagulation cascade” (J Nat Prod, 1998)
Active and inactive are the calls of the source.

Experiments:
Plasma [1] = experiment: Anticoagulant activity in rabbit plasma assessed as prothrombin time at 0.5 mM after 2 mins; type: functional, Oryctolagus cuniculus
Method in brief: (§1)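 Rabbit plasma was preincubated 2 min at 37 °C with compound dissolved in 0.05 M Tris buffer plus Tris/0.1 M NaCl, pH 7.5. Clotting was triggered with thromboplastin-calcium reagent and read on a fibrometer. Clotting time is in seconds, mean ± SD (n = 3-5), with Student's t-test against control. A cut-off of >300 s was scored as no clotting.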

Plasma [2] = experiment: Anticoagulant activity in rabbit plasma assessed as thrombin time at 0.5 mM after 2 mins; type: functional, Oryctolagus cuniculus
Method in brief: (§2)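 Rabbit plasma, 0.05 M Tris buffer and compound in Tris were preincubated for 2 min at 37 °C. Clotting was started with bovine thrombin (3-4 NIH units/mL) and timed on a fibrometer. Clotting time is in seconds, mean ± SD (n = 3-5), with Student's t-test against control. Clotting beyond 300 s was scored as no clotting.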

Plasma [3] = experiment: Anticoagulant activity in rabbit plasma assessed as activated partial thromboplastin time at 0.5 mM after 2 mins; type: functional, Oryctolagus cuniculus
Method in brief: (§3)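 Rabbit plasma with test compound in 0.05 M Tris buffer was incubated with APTT reagent for 2 min at 37 °C. Clotting was started with 25 mM CaCl2 and timed on a fibrometer. Clotting time is in seconds, mean ± SD (n = 3-5), compared with control by Student's t-test. Clotting beyond 300 s was scored as no clotting.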

Plasma [4] = experiment: Anticoagulant activity in rabbit plasma assessed as prothrombin time at 0.1 mM after 2 mins; type: functional, Oryctolagus cuniculus; settings: in the assay text read “1 mM” for “0.1 mM”; method in brief: as §1
Plasma [5] = experiment: Anticoagulant activity in rabbit plasma assessed as thrombin time at 0.1 mM after 2 mins; type: functional, Oryctolagus cuniculus; settings: in the assay text read “1 mM” for “0.1 mM”; method in brief: as §2
Plasma [6] = experiment: Anticoagulant activity in rabbit plasma assessed as activated partial thromboplastin time at 0.1 mM after 2 mins; type: functional, Oryctolagus cuniculus; settings: in the assay text read “1 mM” for “0.1 mM”; method in brief: as §3
Prothrombin [7] = molecular target: T1, Prothrombin (Bos taurus, UniProt P00735); experiment: Inhibition of bovine thrombin by Lineweaver-Burke plot analysis
Method in brief: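 Bovine plasma thrombin (0.19 NIH units/mL) was run in 0.05 M Tris/0.1 M NaCl, pH 7.5, at 37 °C. It was preincubated with compound for under 2 min, and the reaction was started with S-2238 at 0.6-1.7 mM. Initial rates were taken as p-nitroaniline release at 405 nm. Inhibition type and Ki came from linear-regression Lineweaver-Burk plots.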

Prothrombin [8] = molecular target: T1, Prothrombin; experiment: Inhibition of bovine thrombin-catalyzed hydrolysis of S-2238
Method in brief: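 Bovine plasma thrombin (0.19 NIH units/mL solution) in 0.05 M Tris with 0.1 M NaCl (pH 7.5) was preincubated with compound for 2 min at 37 °C. S-2238 was added as a 0.66 mM solution to start the reaction. p-Nitroaniline release was followed at 405 nm over 5 min and expressed as % inhibition. IC50 is the concentration that inhibits 50% of initial activity. Mean of three experiments.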

Prothrombin [9] = molecular target: T1, Prothrombin; experiment: Inhibition of bovine thrombin-catalyzed hydrolysis of fibrinogen
Method in brief: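 Compound at various concentrations was preincubated with thrombin (0.05 NIH units/mL solution) for 3 min at 37 °C. The reaction was started with fibrinogen (2 mg/mL solution). Clot turbidity was read at 405 nm for 5 min and velocities were taken as mOD/min. IC50 is the concentration that inhibits 50% of initial activity. Mean of three experiments.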

Coagulation factor X [10] = molecular target: T2, Coagulation factor X (Homo sapiens, UniProt P00742); experiment: Inhibition of human factor 10a
T2 sequence (P00742 41-179 limits assumed): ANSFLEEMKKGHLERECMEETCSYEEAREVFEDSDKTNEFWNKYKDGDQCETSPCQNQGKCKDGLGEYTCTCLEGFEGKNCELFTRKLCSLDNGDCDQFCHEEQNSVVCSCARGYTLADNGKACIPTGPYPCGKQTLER
T2 sequence (P00742 235-488 limits assumed): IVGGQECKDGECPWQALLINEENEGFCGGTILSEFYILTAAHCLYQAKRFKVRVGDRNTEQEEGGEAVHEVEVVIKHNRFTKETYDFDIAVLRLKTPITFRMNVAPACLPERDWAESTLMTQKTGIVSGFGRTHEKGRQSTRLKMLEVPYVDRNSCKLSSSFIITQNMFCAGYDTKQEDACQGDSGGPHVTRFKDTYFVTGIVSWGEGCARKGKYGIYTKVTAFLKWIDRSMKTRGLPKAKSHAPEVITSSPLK
Method in brief: (§4)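 Compound and 0.20 mM S-2222 were mixed in 0.05 M Tris/0.1 M NaCl, pH 8.3. Reaction was started with factor Xa (50 ng/mL) and 4-nitroanilide release was read at 405 nm over 5 min at 37 °C. IC50 is the concentration giving 50% inhibition of initial activity, mean ± SD of three experiments. Ki was determined with S-2222 at 0.04-0.20 mM.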

Coagulation factor X [11] = molecular target: T2, Coagulation factor X; experiment: Inhibition of human factor 10a-catalyzed hydrolysis of S-2222; method in brief: as §4
Prothrombin (Bos taurus) [12] = molecular target: Prothrombin (Bos taurus) (UniProt P00735); experiment: Inhibition of bovine thrombin upto 100 uM
Method in brief: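 Bovine plasma thrombin (0.19 NIH units/mL) in Tris/0.1 M NaCl, pH 7.5, was preincubated 2 min at 37 °C with compound in 0.1% DMSO, which also served as vehicle control. Reaction was started with S-2238 (0.66 mM, as added) and read as the rise in A405 over 5 min. Results are percent inhibition of thrombin activity.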

Plasma [13] = experiment: Anticoagulant activity in rabbit plasma assessed as prothrombin time at 2 mM after 2 mins; type: functional, Oryctolagus cuniculus; method in brief: as §1
Plasma [14] = experiment: Anticoagulant activity in rabbit plasma assessed as thrombin time at 2 mM after 2 mins; type: functional, Oryctolagus cuniculus; method in brief: as §2
Plasma [15] = experiment: Anticoagulant activity in rabbit plasma assessed as activated partial thromboplastin time at 2 mM after 2 mins; type: functional, Oryctolagus cuniculus; method in brief: as §3
Prothrombin (Bos taurus) [16] = molecular target: Prothrombin (Bos taurus) (UniProt P00735); experiment: Inhibition of bovine thrombin at 200 uM by Lineweaver-Burke plot analysis
Method in brief: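 Bovine plasma thrombin at a fixed 0.19 NIH units/mL was tested in 0.05 M Tris with 0.1 M NaCl (pH 7.5) at 37 °C, with S-2238 at 0.6 to 1.7 mM. Compound and enzyme were preincubated for under 2 min before substrate was added. Initial rates were plotted as Lineweaver-Burk plots and fitted by linear regression to give the inhibition type and Ki. Mean of three.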

| Structure (SMILES) | Ki (Prothrombin [7]) | IC50 (Prothrombin [8]) | IC50 (Prothrombin [9]) | Ki (Coagulation factor X [10]) | IC50 (Coagulation factor X [11]) | Activity (Prothrombin (Bos taurus) [12]) | Activity (Prothrombin (Bos taurus) [16]) | PT (Plasma [1]) | TT (Plasma [2]) | APTT (Plasma [3]) | PT (Plasma [4]) | TT (Plasma [5]) | APTT (Plasma [6]) | PT (Plasma [13]) | TT (Plasma [14]) | APTT (Plasma [15]) |
| --- | --- | --- | --- | --- | --- | --- | --- | --- | --- | --- | --- | --- | --- | --- | --- | --- |
| O=C(OC1O[C@@H]2COC(=O)c3cc(O)c(O)c(O)c3-c3c(cc(O)c(O)c3O)C(=O)O[C@H]2[C@H](OC(=O)c2cc(O)c(O)c(O)c2)[C@H]1OC(=O)c1cc(O)c(O)c(O)c1)c1cc(O)c(O)c(O)c1 (stereo not given in full) [TELLIMAGRANDIN II] | 420 nM | 70 nM | 14 nM | 440 nM | 210 nM | – | – | 11.9 s | 18.7 s | 45.7 s | >300 s | >300 s | >300 s | – | – | – |
| O=C1O[C@H]2[C@H](O)[C@@H](CO)OC(O)[C@@H]2OC(=O)c2cc(O)c(O)c(O)c2-c2c1cc(O)c(O)c2O (stereo not given in full) | – | > 200000 nM | > 200000 nM | – | – | – | inactive | – | – | – | – | – | – | 10 s | 9.43 s | 39.9 s |
| O=C1OC[C@@H](O)[C@H]([C@@H]2OC(=O)c3cc(O)c(O)c(O)c3-c3c(O)c(O)c(O)c4c3C(=O)O[C@H]2[C@H]4O)OC(=O)c2cc(O)c(O)c(O)c2-c2c1cc(O)c(O)c2O | 830 nM | 190 nM | 26 nM | 690 nM | 280 nM | – | – | 13.9 s | 16.2 s | 31.6 s | >300 s | >300 s | >300 s | – | – | – |

Now from value to molecule, other results behind:

| Ki (Prothrombin [7]) | IC50 (Prothrombin [8]) | IC50 (Prothrombin [9]) | Ki (Coagulation factor X [10]) | IC50 (Coagulation factor X [11]) | Activity (Prothrombin (Bos taurus) [12]) | Activity (Prothrombin (Bos taurus) [16]) | Structure (SMILES) | PT (Plasma [1]) | TT (Plasma [2]) | APTT (Plasma [3]) | PT (Plasma [4]) | TT (Plasma [5]) | APTT (Plasma [6]) | PT (Plasma [13]) | TT (Plasma [14]) | APTT (Plasma [15]) |
| --- | --- | --- | --- | --- | --- | --- | --- | --- | --- | --- | --- | --- | --- | --- | --- | --- |
| – | – | – | – | – | inactive | – | COc1cc2c(c(OC)c1OC)-c1c(cc(OC)c(OC)c1OC)C(=O)O[C@H]1[C@@H]3OC(=O)c4cc(OC)c(OC)c(OC)c4-c4c(cc(OC)c(OC)c4OC)C(=O)O[C@H]3C(OC)O[C@@H]1COC2=O (stereo not given in full) | – | – | – | – | – | – | – | – | – |
| – | > 200000 nM | > 200000 nM | – | – | – | inactive | O=C(OC[C@H]1OC(O)[C@H](OC(=O)c2cc(O)c(O)c(O)c2)[C@@H](O)[C@@H]1O)c1cc(O)c(O)c(O)c1 (stereo not given in full) | – | – | – | – | – | – | 11.1 s | 10.7 s | 40.8 s |
